Rows were chosen to be rich in hits. Some 3% of all compounds tested hit in one or more screens of this group.
Xi reactivation: reactivates the inactive X chromosome in mouse fibroblasts; XiGFP mouse fibroblasts, % GFP-positive cells imaging, 3 d; cells co-treated with 5-aza-dC sensitizer; scaled so ellipticine positive control = 100%; activation, % at 7.58 µM; 0.055% of 360,000 active; AID 743238;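 active = mean normalized replicate activation at least 10% and every replicate at or above 10%; inconclusive = only one of the two criteria met; inactive = mean below 10% and not all replicates reach 10%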;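 also: 0% = median of on-plate neutral control wells and 100% = ellipticine 6 µM median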
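System: XiGFP fibroblasts, SV40-immortalized. Medium: DMEM plus 5-aza-dC sensitizer. Doses: single point. Timing: 3 d treatment, 15 min room-temperature fixation. Control set: ellipticine 6 µM.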
Wnt act: Wnt/beta-catenin pathway activation | Wnt/beta-catenin reporter cell assay, activator, plate reader | 1.2% of 300,000 active | AID 743398 | activation, % at 9.35 µM; in the data active = activation above about 30%, passing the limit was not always enough; inconclusive = no clear call, values can overlap the other calls;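 also: 0% = neutral control wells and 100% = positive control wells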
esBAF inh: inhibitors of esBAF chromatin remodeling in mouse ES cells; Bmi1-luciferase knock-in reporter, 24 h; 100% = twice the neutral-well signal; reporter increase, % at 12.5 µM; 2% of 350,000 active; in the data active = activation above about 40%; inconclusive = no clear call, values can overlap the other calls;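 also: 0% = median of the plate's neutral control wells and 100% = double that signal; a rise in the Bmi1 reporter signal indicates esBAF inhibition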
NSD2 inh: inhibitors of human histone methyltransferase NSD2. O96028. 0.54% of 310,000 active. inhibition, % at 12.5 µM. NSD2 peptide methylation, AlphaScreen, 120 min; in the data active = inhibition above about 50%
MITF TRPM1 HTS: increases MITF-driven TRPM1 promoter luciferase signal. SK-MEL-5 TRPM1-promoter luciferase, 24 h; % of positive control, neutral wells = 0. activation, % at 12.5 µM. 0.75% of 300,000 active;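 active = mean activation of at least 80% with every replicate also reaching 80%; inconclusive = mean reaches 80% but some replicate falls short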;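 also: 0% = neutral control wells and 100% = parthenolide positive control wells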
Casp6 inh: inhibitors of human caspase-6. P55212. purified caspase-6, Z-VEID-R110 cleavage fluorescence. inhibition, % at 12.5 µM. 0.53% of 350,000 active. AID 686996;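 active = mean inhibition across replicates at least about 35%, with every replicate also reaching that limit, limit read from the data; inconclusive = only one of the two criteria met; inactive = neither criterion met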;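 also: 0% = median of neutral control wells and 100% = no fluorescence left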
Target sequence (P55212 24-179 limits assumed): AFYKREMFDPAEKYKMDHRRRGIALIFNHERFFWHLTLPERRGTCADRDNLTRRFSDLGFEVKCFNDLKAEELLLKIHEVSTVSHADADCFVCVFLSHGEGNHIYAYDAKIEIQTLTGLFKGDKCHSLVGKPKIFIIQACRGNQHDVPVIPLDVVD
Target sequence (P55212 194-293 limits assumed): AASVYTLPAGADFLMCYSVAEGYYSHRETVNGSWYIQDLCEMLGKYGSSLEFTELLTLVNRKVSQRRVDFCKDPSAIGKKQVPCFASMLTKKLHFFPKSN
* marks the source's active call; other numbers are inactive results.

For CCOC(=O)c1ccc(NC(=S)NC(=O)C2CCCC2)cc1 the results were Xi reactivation 0.3, Wnt act -2.1, esBAF inh 5.4, NSD2 inh -0.4, MITF TRPM1 HTS -4.4 and Casp6 inh -1.7.
For Cc1ccc(Nc2ncnc3c2oc2ccccc23)cc1 the results were esBAF inh 47.0*, NSD2 inh -1.1 and MITF TRPM1 HTS 19.0.
Screening CC(C)(C)c1ccc(OC(=O)N2CCOCC2)cc1 returned Xi reactivation 0.0, Wnt act 0.9, esBAF inh 45.1*, NSD2 inh -6.0, MITF TRPM1 HTS 71.0 and Casp6 inh -0.2.
For C[C@@H]1CN([C@@H](C)CO)S(=O)(=O)c2ccc(-c3ccccc3)cc2O[C@@H]1CN(C)C the results were Xi reactivation -0.7 and esBAF inh 0.8.
COc1cccc(OCc2cc(C(=O)N(C)CCC3CCCCO3)no2)c1 (stereo not drawn) was read as Xi reactivation -0.1, Wnt act 6.8, esBAF inh 35.1, NSD2 inh -1.6, MITF TRPM1 HTS 34.4 and Casp6 inh 0.2.
For CCOC(=O)c1sc2nc3c(SCC(=O)O)cc(C(=O)c4ccccc4O)cn3c(=O)c2c1C the results were Xi reactivation 0.4, Wnt act -1.8, NSD2 inh 1.2, MITF TRPM1 HTS -4.5 and Casp6 inh 11.3.
For COc1ccc(S(=O)(=O)N(C)C[C@@H]2OCCCC[C@@H](C)Oc3ccc(NS(=O)(=O)c4ccc(Cl)cc4)cc3C(=O)N([C@@H](C)CO)C[C@H]2C)cc1 the results were Xi reactivation 0.1 and Casp6 inh 0.7.
`c1coc(CNc2c3c(nc4ncnn24)CCCC3)c1` gave Wnt act 2.9, NSD2 inh 1.1 and MITF TRPM1 HTS -5.6.
`O=c1cc(-c2ccsc2)oc2ccccc12` gave Xi reactivation 0.0, Wnt act 19.1, esBAF inh 33.4, MITF TRPM1 HTS 60.5 and Casp6 inh 2.3.
For CCn1c(C)cc(C(=O)COC(=O)c2cccnc2SC)c1C the results were Xi reactivation 0.2, Wnt act 16.8, esBAF inh 52.8*, NSD2 inh 0.1, MITF TRPM1 HTS 27.0 and Casp6 inh -0.3.
`Cc1cnc(C(=O)Nc2nnc(C(C)C)s2)cn1` gave Wnt act 32.2*, esBAF inh 5.9 and NSD2 inh -1.3.
Screening Cc1ccc(SCC(=O)NCc2ccccc2)cc1 returned Xi reactivation 0.3, Wnt act 3.7, esBAF inh 23.7, NSD2 inh -1.4 and Casp6 inh -0.2.
For O=C(NCC1CCCO1)Nc1ccc(Cl)cc1 (stereo not drawn) the results were Wnt act -0.6, esBAF inh 45.4*, NSD2 inh -2.3 and MITF TRPM1 HTS 42.6.
O=c1[nH]c2ccccc2c2nc3ccccn3c12 was read as Wnt act -3.7 and esBAF inh 49.5*.
`Oc1cccc(Nc2nc(O)c(/C=C3\C=Nc4ccccc43)s2)c1` gave Xi reactivation 0.1, Wnt act 34.6*, esBAF inh 58.9*, NSD2 inh 2.2, MITF TRPM1 HTS 47.1 and Casp6 inh 3.6.
`CCOc1ccc(-c2nnc(N)s2)cc1` gave esBAF inh 60.4*, NSD2 inh -2.3 and MITF TRPM1 HTS 56.6.
`CN(C)c1ccc(CNc2nc3ccccc3n2C)cc1` gave Xi reactivation 0.0, Wnt act 3.0, esBAF inh 48.0* and Casp6 inh -3.8.
Screening COc1ccc(O)c(C(=O)c2cnn(C(=O)c3cccc(N(C)C)c3)c2)c1 returned Xi reactivation 0.3, Wnt act 10.1, NSD2 inh -1.4, MITF TRPM1 HTS 2.7 and Casp6 inh 3.3.
`CCCSc1nnc(NC(=O)Nc2ccccc2OC)s1` gave Xi reactivation 0.0, Wnt act 29.5, esBAF inh 47.3*, NSD2 inh -5.0 and Casp6 inh -1.3.
Screening CC(=O)Nc1cccc(-c2csc(Nc3ncccn3)n2)c1 returned Xi reactivation 0.0, Wnt act 44.1*, NSD2 inh -5.0 and Casp6 inh 1.0.
`COc1cccc(S(=O)(=O)N[C@@H]2C=C[C@H](CC(=O)NCc3ccccc3)O[C@@H]2CO)c1` gave Xi reactivation 0.0 and Casp6 inh 1.9.
`O=C(N[C@H]1CC[C@@H](CCNS(=O)(=O)c2ccc(F)cc2)O[C@H]1CO)C1CCOCC1` gave Xi reactivation -0.3, esBAF inh 1.9 and Casp6 inh -1.8.
Cc1cc(C(=O)COC(=O)c2cccnc2Cl)c(C)n1C was read as Xi reactivation -0.1, Wnt act 14.6, esBAF inh -50.4, NSD2 inh 1.9, MITF TRPM1 HTS 18.7 and Casp6 inh 1.1.
`O=C(NN1C(=O)/C(=C/C=C/c2ccco2)SC1=S)c1ccncc1` gave Xi reactivation 0.8, Wnt act 5.8 and Casp6 inh 76.1*.
`COc1ccc(OC)c(C(c2c(C)[nH][nH]c2=O)c2c(C)[nH][nH]c2=O)c1` gave Xi reactivation 0.0, Wnt act -1.4, esBAF inh -3.7, NSD2 inh 0.1, MITF TRPM1 HTS -10.5 and Casp6 inh 5.2.
Screening O=C(NCC1CC1)[C@H]1[C@H](CO)[C@H]2Cn3c(ccc(-c4ccccc4)c3=O)[C@H]2N1Cc1cocn1 returned Xi reactivation 0.0, esBAF inh -2.7 and Casp6 inh -2.2.
Cc1nc2ccccn2c1-c1nnco1 was read as Wnt act -1.2, esBAF inh -6.5, NSD2 inh 0.1 and MITF TRPM1 HTS 3.8.
`O=C1C=C(C2CCCCC2)C(=O)c2ccccc21` gave Xi reactivation 0.3, Wnt act -4.6, esBAF inh 5.8, NSD2 inh -0.3, MITF TRPM1 HTS -45.5 and Casp6 inh 50.4*.
Screening COC(=O)C[C@H]1C[C@@H]2c3cc(NS(=O)(=O)c4ccc(OC)cc4)ccc3O[C@@H]2[C@@H](CO)O1 returned Xi reactivation 0.0 and esBAF inh 2.8.
For CCCOc1ccc(-c2c(=O)n(O)c3ccccc3[n+]2[O-])cc1 the results were Xi reactivation 0.2, Wnt act 14.4, esBAF inh 49.8*, NSD2 inh 1.6 and Casp6 inh -0.8.
For Cc1cc(O)c(NC(=O)c2ccc(Br)o2)cc1C the results were Wnt act inconclusive, esBAF inh 67.0*, NSD2 inh -0.9 and MITF TRPM1 HTS 54.5.
Screening O=C1C(=Cc2cccc(Cl)c2)Cc2ccccc21 returned Xi reactivation -0.1, Wnt act 1.3, NSD2 inh -3.0 and Casp6 inh -1.8.
COc1cccc(-c2nnc(SCC(=O)N(C(C)C)C(C)C)o2)c1 was read as Wnt act 50.5*, esBAF inh 12.6, NSD2 inh -1.6 and MITF TRPM1 HTS 23.7.
